Calls of active or inactive are those of the source.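 Rule for the calls: active = falling transferrin uptake with a fitted half-maximal potency at or below twice the top valid tested dose; inconclusive = flat fit with a 30 to 70% drop, or poor fit; inactive = the rest.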

The nature of the assay: transferrin receptor uptake blockade – imaging, Alexa594-transferrin, dry powder, selectivity assay for SR-BI HDL uptake inhibitor project, dose response (AID 602134). To be noted: mSR-BI cells; series mostly up to 35 µM. The procedure, abridged:
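Material – mSR-BI cells · Buffer or medium – serum-free DMEM, 1% BSA · Reagent – Alexa-594 transferrin, 30 µg/mL · Schedule – transferrin uptake 30 min at 37 °C, stopped on ice · Detection – fluorescence imaging, Alexa-594 and DAPI · Read-out basis – normalized percent of cells with above-threshold perinuclear transferrin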
`CCCCCCC1CCC/C1=N\NC(N)=S` (configuration not stated): the result was inactive. In the case of `CCC(=O)N1CCc2cc(-c3csc(NC(=O)c4cccc(OC)c4)n3)ccc21` it was “inactive”; in that of `COc1ccc(-c2cc(CC(=O)N(C3CCCCC3)C(C)C(=O)NC3CCCC3)no2)cc1OC` (configuration not stated), “inactive”. In the case of `COc1cc(OC)cc(C(=O)Nc2nc(-c3ccc4c(c3)CCN4C(=O)CN(C)C)cs2)c1` it was “inactive”. For the compound `CCC(=O)N1CCc2cc(-c3csc(NC(=O)c4ccc(F)c(OC)c4)n3)ccc21`, the compound was classed as inactive. In the case of `CCC(=O)N1CC(C)(C)c2cc(-c3csc(NC(=O)c4cc(OC)cc(OC)c4)n3)ccc21` it was “inactive”; in that of `CCNC(=O)N1CCc2cc(-c3csc(NC(=O)c4cc(OC)cc(OC)c4)n3)ccc21`, “inactive”; in that of `C[C@@H]1CN([C@H](C)CO)C(=O)c2cc(NC(=O)Cc3cn(C)c4ccccc34)ccc2O[C@H]1CN(C)S(=O)(=O)c1ccc(Cl)cc1`, “inactive”.

Regarding `CC(=O)N1CCc2cc(-c3nc(NC(=O)c4cccc(OC(F)(F)F)c4)sc3C)ccc21`, the result was inactive.

For `COCC(=O)N1CCc2cc(-c3csc(NC(=O)c4cc(OC)cc(OC)c4)n3)ccc21`, the call was inactive.

As to `C[C@H](C(=O)NC1CCCC1)N(C(=O)Cn1nnc(-c2ccc3c(c2)OCO3)n1)C1CCCCC1`, the result was inactive.

Take `COc1c(NC(=O)C(=O)c2ccc(OCCN3CCOCC3)c3ccccc23)cc(C(C)(C)C)cc1NS(C)(=O)=O`: the compound was called inactive.

The record behind these values is PubChem BioAssay AID602134 (Broad Institute, 2011).
